Reference: ChEMBL document CHEMBL4765307, “Design, synthesis and biological activity of novel 2,3,4,5-tetra-substituted thiophene derivatives as PI3Kα inhibitors with potent antitumor activity” (Eur J Med Chem, 2020)

Assay: Metabolic stability in rat liver microsomes assessed as parent compound remaining at 1 uM preincubated for 10 mins followed by incubation in phosphate buffer at pH 7.4 for 60 mins by LC-MS/MS analysis
Type: ADME, Microsome
Conditions: time 70 min, read-out: Stabilty
In short: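 Compound 1 µM with human or rat microsomes 0.5 mg/mL, preincubated 10 min at 37 °C in 100 mM potassium phosphate pH 7.4, 10 mM MgCl2; started with NADPH, sampled 0–60 min, quenched with cold acetonitrile, LC–MS/MS. A parallel no-NADPH control was run.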

remaining at 1 h, 1 µM: 42.6%
SMILES: N#Cc1c(N2CCOCC2)sc(-c2nc[nH]n2)c1-c1ccc(NC(=O)Nc2ccccc2Cl)cc1
